Measured values from publication PMC6893910 (ACS chemical biology, 2019).
“Also recorded” adds a separate entry of the source.

Assays:
HDAC11 [1] = target: T1, HDAC11 (Homo sapiens, UniProt Q96DB2); test: HPLC-based HDAC11 assay with myristoyl-H3K9 peptide; format: biochemical
T1 sequence (Q96DB2 1-347): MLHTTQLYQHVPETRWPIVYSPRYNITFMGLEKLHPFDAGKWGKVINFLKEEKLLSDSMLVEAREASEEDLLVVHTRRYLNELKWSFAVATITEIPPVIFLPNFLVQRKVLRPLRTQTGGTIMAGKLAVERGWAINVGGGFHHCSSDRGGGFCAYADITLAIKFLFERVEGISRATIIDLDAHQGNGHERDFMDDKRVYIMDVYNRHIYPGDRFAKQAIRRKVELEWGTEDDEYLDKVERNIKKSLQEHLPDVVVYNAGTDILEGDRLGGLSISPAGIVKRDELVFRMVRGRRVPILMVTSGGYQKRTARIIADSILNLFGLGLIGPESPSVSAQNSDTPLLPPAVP

[2] = tested on: acetylation level of α-tubulin; test: Acetyl-α-tubulin; format: cell-based; conditions: HEK 293T cells, 6 hrs
Summary of the method: (§1)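 HEK 293T cells were treated with test compound for 6 hrs. Acetyl-α-tubulin (K40) and acetyl-histone H3 were both detected by immunoblot of the treated cells.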

[3] = tested on: acetylation level of histone H3; test: Acetyl-histone H3 immunoblot in HEK 293T cells; format: cell-based; conditions: 6 hrs
Summary of the method: as §1

HDAC11 [4] = target: T1, HDAC11; test: HDAC11 demyristoylation of myristoyl-SHMT2 peptide in vitro; format: biochemical; conditions: read-out: IC50 against HDAC11; myristoyl-SHMT2 peptide substrate
HDAC1 = HDAC1 (Homo sapiens, UniProt Q13547); test: In vitro selectivity assay with acyl-H3K9 peptide, HDAC1; format: biochemical; conditions: at 100 μM
Chain of HDAC1 (Q13547 whole entry, species assumed): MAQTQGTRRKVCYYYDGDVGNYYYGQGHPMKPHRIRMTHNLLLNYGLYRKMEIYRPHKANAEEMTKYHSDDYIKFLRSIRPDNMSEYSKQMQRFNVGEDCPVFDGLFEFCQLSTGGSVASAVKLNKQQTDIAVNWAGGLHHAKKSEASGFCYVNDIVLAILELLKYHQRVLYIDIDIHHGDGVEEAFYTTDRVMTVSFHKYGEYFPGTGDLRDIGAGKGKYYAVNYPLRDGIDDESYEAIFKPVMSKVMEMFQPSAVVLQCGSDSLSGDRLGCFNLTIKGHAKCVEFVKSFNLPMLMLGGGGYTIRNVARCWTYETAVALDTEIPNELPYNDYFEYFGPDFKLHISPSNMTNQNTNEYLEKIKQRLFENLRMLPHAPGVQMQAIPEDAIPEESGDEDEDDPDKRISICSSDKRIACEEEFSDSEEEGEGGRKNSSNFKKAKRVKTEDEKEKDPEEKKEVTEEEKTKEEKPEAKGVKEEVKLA

HDAC8 = target: T2, HDAC8 (Homo sapiens, UniProt Q9BY41); test: In vitro selectivity assay with acyl-H3K9 peptide, HDAC8; format: biochemical; conditions: at 100 μM
T2 sequence (Q9BY41 1-377): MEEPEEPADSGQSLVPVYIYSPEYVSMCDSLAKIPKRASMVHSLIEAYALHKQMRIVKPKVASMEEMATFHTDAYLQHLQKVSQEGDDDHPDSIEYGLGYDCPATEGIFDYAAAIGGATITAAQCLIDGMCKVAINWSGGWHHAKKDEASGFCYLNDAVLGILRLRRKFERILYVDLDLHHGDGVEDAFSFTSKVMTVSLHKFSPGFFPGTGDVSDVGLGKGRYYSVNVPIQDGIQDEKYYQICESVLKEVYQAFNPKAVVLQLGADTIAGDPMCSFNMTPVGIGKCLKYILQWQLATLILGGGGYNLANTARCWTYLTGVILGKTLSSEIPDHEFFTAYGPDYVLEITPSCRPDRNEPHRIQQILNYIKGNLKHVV

HDAC4 = HDAC4 (Homo sapiens, UniProt P56524); test: In vitro selectivity assay with acyl-H3K9 peptide, HDAC4; format: biochemical; conditions: at 100 μM
Chain of HDAC4 (P56524 whole entry, species assumed): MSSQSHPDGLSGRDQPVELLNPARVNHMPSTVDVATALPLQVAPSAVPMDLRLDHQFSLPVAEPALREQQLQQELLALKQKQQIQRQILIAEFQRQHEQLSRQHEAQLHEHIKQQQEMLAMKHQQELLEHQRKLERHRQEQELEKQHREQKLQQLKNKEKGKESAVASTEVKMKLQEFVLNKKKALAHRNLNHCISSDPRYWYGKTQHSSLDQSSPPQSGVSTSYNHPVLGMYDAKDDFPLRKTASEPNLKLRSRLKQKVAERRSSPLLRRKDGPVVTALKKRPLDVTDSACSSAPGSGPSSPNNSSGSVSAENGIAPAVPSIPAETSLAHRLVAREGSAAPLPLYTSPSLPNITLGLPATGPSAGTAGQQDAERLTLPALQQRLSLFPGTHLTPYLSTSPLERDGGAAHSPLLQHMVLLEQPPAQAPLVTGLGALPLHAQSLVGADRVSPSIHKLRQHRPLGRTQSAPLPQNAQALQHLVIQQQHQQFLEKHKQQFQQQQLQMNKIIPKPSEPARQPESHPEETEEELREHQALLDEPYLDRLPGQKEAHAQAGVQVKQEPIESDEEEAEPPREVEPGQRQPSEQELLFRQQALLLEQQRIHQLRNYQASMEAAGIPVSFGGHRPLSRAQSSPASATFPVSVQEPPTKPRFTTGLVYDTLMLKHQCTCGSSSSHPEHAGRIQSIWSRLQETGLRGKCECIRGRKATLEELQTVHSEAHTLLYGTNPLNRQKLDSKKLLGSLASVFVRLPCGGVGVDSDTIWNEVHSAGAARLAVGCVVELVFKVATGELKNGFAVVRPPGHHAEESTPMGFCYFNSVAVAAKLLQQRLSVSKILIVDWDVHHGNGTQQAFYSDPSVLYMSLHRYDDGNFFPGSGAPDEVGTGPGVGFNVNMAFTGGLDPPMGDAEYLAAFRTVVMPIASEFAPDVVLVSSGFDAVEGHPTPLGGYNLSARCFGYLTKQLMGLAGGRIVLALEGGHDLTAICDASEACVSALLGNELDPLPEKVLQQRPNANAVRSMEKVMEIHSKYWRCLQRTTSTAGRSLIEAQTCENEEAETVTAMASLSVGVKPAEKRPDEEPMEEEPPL

SIRT1 = target: T3, SIRT1 (Homo sapiens, UniProt Q96EB6); test: In vitro selectivity assay with acyl-H3K9 peptide, SIRT1; format: biochemical; conditions: at 100 μM
T3 sequence (Q96EB6 1-747): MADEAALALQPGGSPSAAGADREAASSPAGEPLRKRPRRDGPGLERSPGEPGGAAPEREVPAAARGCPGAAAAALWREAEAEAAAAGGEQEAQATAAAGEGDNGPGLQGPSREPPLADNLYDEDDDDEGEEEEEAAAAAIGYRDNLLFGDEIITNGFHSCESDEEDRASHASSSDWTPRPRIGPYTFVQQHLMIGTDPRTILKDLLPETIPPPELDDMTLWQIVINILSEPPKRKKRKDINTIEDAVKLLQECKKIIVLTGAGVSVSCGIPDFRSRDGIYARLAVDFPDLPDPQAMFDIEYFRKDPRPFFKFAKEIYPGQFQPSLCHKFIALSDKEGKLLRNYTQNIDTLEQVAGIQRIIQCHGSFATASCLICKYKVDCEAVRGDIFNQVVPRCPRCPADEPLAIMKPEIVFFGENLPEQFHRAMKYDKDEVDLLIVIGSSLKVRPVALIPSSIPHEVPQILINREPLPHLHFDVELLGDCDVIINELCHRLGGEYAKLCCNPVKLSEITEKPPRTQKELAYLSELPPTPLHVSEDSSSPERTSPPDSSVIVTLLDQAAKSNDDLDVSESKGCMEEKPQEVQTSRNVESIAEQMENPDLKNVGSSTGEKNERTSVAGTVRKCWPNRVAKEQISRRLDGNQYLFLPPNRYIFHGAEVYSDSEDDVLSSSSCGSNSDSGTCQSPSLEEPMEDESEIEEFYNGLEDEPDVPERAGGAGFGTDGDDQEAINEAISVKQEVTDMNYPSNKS

SIRT2 = target: T4, SIRT2 (Homo sapiens, UniProt Q8IXJ6); test: In vitro selectivity assay with acyl-H3K9 peptide, SIRT2; format: biochemical; conditions: at 100 μM
T4 sequence (Q8IXJ6 1-389): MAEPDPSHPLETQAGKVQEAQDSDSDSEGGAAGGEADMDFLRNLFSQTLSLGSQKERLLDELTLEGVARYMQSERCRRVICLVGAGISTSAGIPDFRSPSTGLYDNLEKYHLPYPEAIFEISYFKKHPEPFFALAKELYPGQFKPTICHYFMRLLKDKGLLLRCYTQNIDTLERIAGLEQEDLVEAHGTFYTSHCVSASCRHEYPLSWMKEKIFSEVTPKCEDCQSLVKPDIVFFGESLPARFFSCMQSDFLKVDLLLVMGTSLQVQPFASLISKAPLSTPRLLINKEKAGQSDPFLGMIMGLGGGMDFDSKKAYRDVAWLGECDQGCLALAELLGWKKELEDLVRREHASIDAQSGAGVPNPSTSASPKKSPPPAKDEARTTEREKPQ

SIRT3 = target: T5, SIRT3 (Homo sapiens, UniProt Q9NTG7); test: In vitro selectivity assay with acyl-H3K9 peptide, SIRT3; format: biochemical; conditions: at 100 μM
T5 sequence (Q9NTG7 1-399): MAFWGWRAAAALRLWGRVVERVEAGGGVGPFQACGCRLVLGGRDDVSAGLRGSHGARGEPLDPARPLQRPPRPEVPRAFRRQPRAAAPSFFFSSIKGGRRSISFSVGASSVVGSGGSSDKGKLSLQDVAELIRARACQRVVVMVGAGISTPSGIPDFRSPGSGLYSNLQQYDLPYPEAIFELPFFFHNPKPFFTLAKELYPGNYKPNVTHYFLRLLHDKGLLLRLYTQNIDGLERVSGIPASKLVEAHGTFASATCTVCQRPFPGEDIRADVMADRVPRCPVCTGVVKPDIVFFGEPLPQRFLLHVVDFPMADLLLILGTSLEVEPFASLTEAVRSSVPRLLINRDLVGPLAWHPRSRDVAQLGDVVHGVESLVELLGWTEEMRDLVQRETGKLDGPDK

SIRT6 = SIRT6 (Homo sapiens, UniProt Q8N6T7); test: In vitro selectivity assay with acyl-H3K9 peptide, SIRT6; format: biochemical; conditions: at 100 μM
Chain of SIRT6 (Q8N6T7 whole entry, species assumed): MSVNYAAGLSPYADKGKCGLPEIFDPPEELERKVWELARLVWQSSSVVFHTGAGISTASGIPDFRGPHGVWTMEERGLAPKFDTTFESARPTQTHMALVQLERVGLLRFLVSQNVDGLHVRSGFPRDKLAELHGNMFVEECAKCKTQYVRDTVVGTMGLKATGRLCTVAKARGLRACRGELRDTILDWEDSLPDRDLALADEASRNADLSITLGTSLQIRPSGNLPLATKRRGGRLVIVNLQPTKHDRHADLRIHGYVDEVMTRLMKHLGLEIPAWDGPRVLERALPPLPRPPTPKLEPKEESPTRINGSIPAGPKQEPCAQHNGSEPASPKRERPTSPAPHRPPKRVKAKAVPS

[5] = LC-MS based detection of compound in cell lysate; format: in vitro ADME; conditions: LC-MS based assay
[6] = myristoyl-H3K9 peptide substrate, HPLC assay

Which HDAC11 inhibition (HDAC11 [1]; at 10 μM) does the source give for `CCCCCCCCCCCCCCCC(=O)O` [palmitic acid] here?
Its HDAC11 inhibition is “no inhibition”.

What does the source list for `O=C(CCCCCCC(=O)Nc1ccccc1)NO` [SAHA, Vorinostat]?
HDAC11 inhibition (in words) (HDAC11 [1]; [6]): Neither SAHA or UF010 could inhibit HDAC11; acetylation level of α-tubulin ([2]; at 1 μM): significantly increased; acetylation level of histone H3 ([3]; at 1 μM): significantly increased

Which “HDAC11 inhibition (in words)” value (HDAC11 [1]; [6]) does the source give for `CCCCNNC(=O)c1ccc(Br)cc1` [UF010] here?
Its value is “Neither SAHA or UF010 could inhibit HDAC11; also recorded: did not inhibit HDAC11”.

For `CC1(C)c2cccc(C(=O)NO)c2CN1c1cnc(C(F)(F)F)cn1` [FT895], which “acetylation level of α-tubulin” value ([2]; up to 50 μM) is on record?
Its value is “did not affect”.

And the “acetylation level of histone H3” value ([3]; up to 50 μM)?
Its value is “did not affect”.

For `CCCCCCCCCCCCCCCCNNC(=O)c1cccs1` [SIS17], which IC50 (HDAC11 [1]; read-out: IC50 against HDAC11, myristoyl-H3K9 peptide substrate, HPLC assay) is on record?
The IC50 was 830 nM.

What about the IC50 (HDAC11 [4]) of the same compound?
The IC50 was 270 nM.

What about the HDAC1 inhibition (HDAC1) of the same compound?
The HDAC1 inhibition was “did not show significant inhibition”.

And the HDAC8 inhibition (HDAC8)?
Its HDAC8 inhibition is “did not show significant inhibition”.

And the HDAC4 inhibition (HDAC4)?
Its HDAC4 inhibition is “did not show significant inhibition”.

And the SIRT1 inhibition (SIRT1)?
The SIRT1 inhibition was “did not show significant inhibition”.

What about the SIRT2 inhibition (SIRT2) of the same compound?
The SIRT2 inhibition was “did not show significant inhibition”.

What about the SIRT3 inhibition (SIRT3) of the same compound?
The SIRT3 inhibition was “did not show significant inhibition”.

And the SIRT6 inhibition (SIRT6)?
Its SIRT6 inhibition is “did not show significant inhibition”.

What about the “acetylation level of α-tubulin” value ([2]; up to 50 μM) of the same compound?
Its value is “did not affect”.

And the “acetylation level of histone H3” value ([3]; up to 50 μM)?
The value was “did not affect”.

And the “detection of compound in cell lysate” value [5]?
Its value is “could readily detect”.
